CCR6 antagonist = CCR6 receptor antagonists, primary screen, cell-based, CHO-K1, luminescence, beta-arrestin, uHTS | C-C chemokine receptor type 6 (Homo sapiens), P51684 | CHO-K1 CCR6 PathHunter beta-arrestin, CCL20-stimulated | inhibition, % at 20 µM | 340,000 tested, 0.49% active;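 active = compounds whose inhibition of the agonist-driven luminescence signal at 20 µM reaches about 50%, limit read from the data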;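 also: cells stimulated with CCL20 at 14 nM final; plate controls were DMSO with CCL20 for no effect and DMSO without agonist for full effect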
EBI2 antag = EBI2 receptor antagonists, beta-arrestin recruitment, primary screen, cell-based, luminescence, 7a,25-OHC stimulation, uHTS; G-protein coupled receptor 183 (Homo sapiens), P32249; 7a,25-OHC stimulated; inhibition, % at 5 µM; 360,000 tested, 0.81% active; AID 651636, 2012; in the data active = inhibition above about 38%;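 also: enzyme fragment complementation signal reports receptor beta-arrestin coupling in cells; 0% = agonist plus DMSO wells and 100% = wells without agonist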
CXCR6 block = CXCR6 receptor inhibitors, primary screen, cell-based, beta-arrestin, luminescence, CHO-K1 PathHunter, 1536-well; 360,000 tested, 0.36% active; inhibition, % at 20 µM; C-X-C chemokine receptor type 6 (Homo sapiens), O00574; in the data active = inhibition above about 34%, passing the limit was not always enough;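 also: antagonist mode with CXCL16 agonist at 10 nM final; 0% = 10 nM CXCL16 with DMSO and 100% = unstimulated wells without agonist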
Target sequence (O00574 whole entry, looked up): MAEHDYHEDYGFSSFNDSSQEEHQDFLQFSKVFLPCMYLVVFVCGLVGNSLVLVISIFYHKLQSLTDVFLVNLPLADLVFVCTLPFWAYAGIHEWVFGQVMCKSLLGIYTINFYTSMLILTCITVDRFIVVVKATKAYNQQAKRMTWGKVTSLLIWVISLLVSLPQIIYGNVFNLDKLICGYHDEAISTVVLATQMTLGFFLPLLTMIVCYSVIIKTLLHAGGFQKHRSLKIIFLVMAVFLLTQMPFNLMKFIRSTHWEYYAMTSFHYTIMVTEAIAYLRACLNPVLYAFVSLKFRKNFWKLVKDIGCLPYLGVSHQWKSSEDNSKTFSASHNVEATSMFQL
APJ antagonist = antagonists of human apelin receptor APJ, primary screen, CHO-K1 cells, beta-arrestin complementation, luminescence; P35414; inhibition, % at 20 µM; 330,000 tested, 0.32% active; AID 2521, 2010;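 active = inhibition above about 40% at 20 µM, limit read from the data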;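 also: cells challenged with 10 nM apelin-13 agonist together with compound; plate controls were apelin-13 plus DMSO wells for no effect and DMSO wells lacking apelin-13 for full effect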
APJ agonist = agonists of human apelin receptor APJ, primary screen, CHO-K1 cells, PathHunter beta-arrestin, luminescence | P35414 | 330,000 tested, 0.11% active | 0% DMSO wells, 100% apelin | activation, % at 20 µM | AID 2520, 2010;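 active = activation more than six SD over the plate average, tested at 20 µM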;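 also: 0% = DMSO alone and 100% = apelin-13 at 10 nM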
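assay system = CHO-K1 APJ beta-arrestin complementation cell line | input = cell density 1000 per well | dosing = compound 20 µM once, DMSO 1% | timing = compound 90 min 25 °C, reagent 1 h | measured by = luminescence from split beta-galactosidase complementation, Galacton Star/Emerald II substrate | read-out basis = APJ agonist activity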
The depositor's hits bear a star; · = not tested or not shown; ! = a repeat was not active. An excerpt weighted towards active compounds, which were near 1.5% of everything screened.

SMILES	CCR6 antagonist	EBI2 antag	CXCR6 block	APJ antagonist	APJ agonist
Cn1cnc([N+](=O)[O-])c1S(=O)(=O)Oc1ccc(Cl)cc1	60*	14	52*	·	·
CCc1cccc(C)c1NC(=O)CN1C(=O)NC(CCc2ccccc2)C1=O (stereo unspecified)	13	-9	5	12	-3
O=C1C(Cl)=C(Nc2ccc3cn[nH]c3c2)C(=O)c2ccccc21	78*	42	56*	·	·
CS(=O)(=O)N(CC(=O)NCCSc1ccccc1)c1ccc2c(c1)OCO2	10	22	11	0	-3
c1csc(-c2nc(N3CCOCC3)c3ccccc3n2)c1	16	8	8	-1	-1
CC(C)OC(=O)c1sc2nc(-c3ccccc3)ccc2c1N	-12	48*	-7	7	1
O=C(CSc1nc(-c2cccs2)cc(C(F)(F)F)n1)NCCCn1ccnc1	2	6	7	-3	6
CC(=O)OC[C@]12CC[C@H]3[C@@](C)(CC[C@H]4C(C)(C)CCC[C@]34C)[C@@H]1C[C@H](C1=CC(=O)O[C@@H]1OC(C)=O)O2	·	·	·	0	11*
COc1ccccc1N1C(=O)CC(Sc2n[nH]c(-c3cccc(C)c3)n2)C1=O (stereo unspecified)	75*	-9	2	1	5
Cn1c(NCc2cccnc2)nc2cc(-c3ccc(C(=O)N4CCOCC4)cc3)sc2c1=O	·	7	26	·	·
Cn1c(SCC(=O)O)nnc1-c1ccc(NC(=O)c2ccc(Cl)c(Cl)c2)cc1	1	1	-5	5	-4
COc1ccc(C(C)(C)NC(=O)C2CCC(=O)N(C3CC3)C2)cc1OC (stereo unspecified)	7	-1	0	7	10
CC(=O)N1CCN(C(=O)COc2ccc(Br)cc2)CC1	-14	43	-3	11	-2
O=C(/C=C/c1ccc(O)c(O)c1)c1ccccc1O	52*	6	22	43*	-4
CCC(O)(CC)C(=O)N/N=C/c1cc(Br)cc(Br)c1O	23	64*	14	8	-8
O=C(C[n+]1cn(C(F)F)c2ccccc21)c1ccc(OC(F)F)cc1	-11	0	-13	-86	18*
Cc1noc(C)c1NC(=O)N(C)C[C@H]1Oc2ccc(NC(=O)Nc3ccccc3)cc2C(=O)N([C@H](C)CO)C[C@@H]1C	-4	4	-7	14	-5
O=C1C(Nc2ccccc2)=C(NS(=O)(=O)c2ccccc2)C(=O)c2ccccc21	50*	5	18	-28	-3
CCN(CC)C(=O)C1=C(C)N(CCCOC)C(=O)C(CC(=O)NCCN2CCOCC2)C1 (stereo unspecified)	·	-3	9	·	·
Cc1nc2ccccn2c1C(=O)/C=C/c1cccc([N+](=O)[O-])c1	7	42*	3	24	0
C=CCn1c(O)c(C2=c3ccccc3=NC2=O)c2ccccc21	91*	11	72*	27	4
CSc1ccc(C(=O)N2CCC(n3nccc3NC(=O)C3CC3)CC2)cc1	1	8	0	11	-2
O=[N+]([O-])c1ccc2nc(NN=Cc3ccc(O)cc3)sc2c1	78*	37	55*	·	·
COc1ccc(CCCNC(=O)C2CCC(=O)N(CC3CCCCC3)C2)cc1 (stereo unspecified)	6	8	10	38	12
COc1cc2ccccc2cc1C(=O)NC1CCCC1	1	7	-1	4	1
SMILES	CCR6 antagonist	EBI2 antag	CXCR6 block	APJ antagonist	APJ agonist
CS(=O)(=O)N1CCN(c2ccccc2NC(=O)CSc2ccc(Cl)cc2)CC1	1	3	2	29	3
COc1ccc(C(=O)O/N=C/c2c(C(F)(F)F)nn(C)c2SCc2ccccc2Cl)cc1	12	50*	2	15	-3
O=C1c2ccccc2-c2onc3ccc(Oc4ccccc4)c1c23	42	-17	41*	-6	16
O=C(Nc1ccc(-c2cn3c(n2)SCC3)cc1)c1ccco1	2	-8	5	-4	-3
CC(=NNc1nc2ccccc2s1)c1ccncn1	54*	55*	45*	·	·
Cc1ccccc1C(=O)NC(=S)Nc1ccc(S(=O)(=O)N2CCN(C)CC2)cc1	61*	8	19	5	-4
CC1(C(=O)NCc2ccccc2)CN(S(C)(=O)=O)CC(=O)N1CCc1ccccc1F (stereo unspecified)	·	-2	·	·	·
O=C1C=CC(=O)N1CCCCCCN1C(=O)C=CC1=O	104*	·	·	·	·
COc1cc2c(cc1OC)C(c1ccc(-c3ccccc3Cl)o1)=NCC2	4	49*	0	9	-1
Cc1ccc(/C=C2\SC(N3CCCCC3)=NC2=O)cc1	3	81*	12	2	3
CCOC(=O)C1CCCN(C2=NC(=O)/C(=C/c3ccc(N(C)C)cc3)S2)C1 (stereo unspecified)	24	45*	2	15	-2
Cc1ccc(S(=O)(=O)c2c(N)n(/N=C/c3ccco3)c3nc4ccccc4nc23)cc1C	7	46*	7	-13	3
O=C(C(Cc1ccccc1)N1C(=O)C2C3C=CC(C3)C2C1=O)N1CCCCC1 (stereo unspecified)	108*	0	-18	-22	-4
COc1cc2c(cc1OC)C(c1ccc(-c3cc(Cl)ccc3Cl)o1)=NCC2	0	62*	-1	11	-1
CC1=C(C(=O)N2CCOCC2)CC(CC(=O)NCC2CCCCC2)C(=O)N1Cc1ccc(C(C)(C)C)cc1 (stereo unspecified)	·	7	-4	·	·
Cc1cccc(NS(=O)(=O)c2ccc(NC(=O)CN(c3cc([N+](=O)[O-])ccc3C)S(C)(=O)=O)cc2)c1	3	86*	-2	0	1
Cc1noc(C)c1COC(=O)c1csc2c1CCCC2	14	-3	-6	-32	-6
CN(CC(=O)Nc1ccc(Cl)c(C(F)(F)F)c1)C(=O)CNC(=O)C1CCCCC1	9	-17	-6	2	-3
Cc1ccc(CN2C(=O)C(Cc3ccccc3)Nc3ncnc(N4CCCCC4)c32)cc1 (stereo unspecified)	51*	12	41*!	39	-4
COc1ccccc1/C=C\C(=O)NCC(=O)N/N=C/c1cccc(OC)c1O	6	-2	4	1	2
C=CCSc1nc2sc3c(c2c(=O)[nH]1)CC(C)(CC)OC3 (stereo unspecified)	12	-14	-10	-4	0
C/C(=N\NC(=O)c1c[nH]c2ccccc12)c1ccccn1	0	7	-4	-40	5
CCOc1nc(C)cc(C)c1S(=O)(=O)c1cccc(Cl)c1	18	3	-6	9	-6
CCOc1cc(CNc2ccccc2)cc(Br)c1OCC(=O)NC(C)(C)C	22	33	7	1	-3

High-throughput results: PubChem BioAssay, Sanford-Burnham Center for Chemical Genomics
